This is an account of results in ChEMBL document CHEMBL1123492, “Carboxyl-modified amino acids and peptides as protease inhibitors” (J Med Chem, 1986).

The Km is the concentration of substrate that gives half-maximal velocity.

Series [1] is described as follows: Michaelis constant against leucine aminopeptidase-C.
Series [2] in a line: Michaelis constant against Leucine aminopeptidase-M.
Series [3] has as its system NCC(=O)NC(Cc1ccccc1)C(=O)Nc1ccc([N+](=O)[O-])cc1. As to the kind of experiment: Michaelis constant against Dipeptidyl aminopeptidase 1. In short, it runs like this: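 Cathepsin C diluted 1:200 daily in ice-cold 50 mM citrate pH 5 with 10 mM cysteamine. Gly-Phe p-nitroanilide hydrolysis at 37 °C read at 405 nm (Δε 9900 M⁻¹ cm⁻¹), started by adding substrate to prewarmed enzyme/inhibitor. Irreversible inhibition: enzyme preincubated with varied inhibitor levels, aliquots diluted into substrate over time. k_app from ln(% activity) vs time; Ki and k2 from 1/k_app vs 1/[I].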

`CC(C)C[C@H](N)C(=O)Nc1ccc([N+](=O)[O-])cc1`: the Michaelis constant (Km) stood at 2100 µM in series [1] and 600 µM in series [2]. Consider “Dipeptidyl peptidase 1 (Homo sapiens), P53634”, for which the Michaelis constant (Km) in series [3] was determined as 3100 µM.
